Source: PubChem
Rows were chosen to be rich in hits. Some 1.3% of all compounds tested hit in one or more screens of this group.
EphB4 antag: EphB4-ephrin-B2 interaction antagonism. EphB4 LBD / TNYL-RAW-Alexa532 peptide, fluorescence polarization. inhibition, % at 7 µM. 97,000 tested, 0.15% active. AID 720;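 active = inhibition above the screen-wide mean inhibition plus 3 SD, cut at about 15% in these data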;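 also: 0% = DMSO wells and 100% = excess unlabeled TNYL-RAW peptide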
LYP inh 2: blocks human PTPN22 phosphatase activity; Q9Y2R2; recombinant LYP catalytic domain, DiFMUP fluorescence; inhibition, % at 2 µM; 96,000 tested, 0.21% active; AID 640;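 active = inhibition at 2 µM at or above a set limit, the screen mean plus 3 SD, cut at about 24% in these data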;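 also: 0% = DMSO with enzyme and 100% = enzyme fully blocked by orthovanadate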
PTPN22 act: LYP (human) phosphatase activation; recombinant LYP, DiFMUP fluorescence; 0 = plate median, 100 = signal doubled; activation, % at 2 µM; 96,000 tested, 0.11% active;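 active = activation at 2 µM above a set limit, the mean plus 5 SD, cut at about 37% in these data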
HIV Rev-RRE inh: inhibitors of HIV-1 Rev-RRE RNA interaction; P05866; Rev peptide-RRE RNA binding, FRET; inhibition, % at 8 µM; 97,000 tested, 0.79% active; AID 704;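 active = inhibition above the screen-wide mean plus 3 SD, cut at about 35% in these data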;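 also: 0% = median DMSO wells and 100% = median Neomycin B control wells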
Target sequence (P05866 whole entry, looked up): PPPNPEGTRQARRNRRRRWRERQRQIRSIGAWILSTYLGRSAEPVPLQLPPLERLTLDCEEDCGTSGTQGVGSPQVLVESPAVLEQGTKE
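Assay system: Labelled RRE RNA duplex and labelled Rev peptide | Times: 5 min preincubation and 15 min binding, 25 °C | Detection: FRET, ex 480 nm, em 540 and 671 nm | Evaluation: % inhibition of FRET ratio versus controls | Benchmarks: DMSO wells as 0% and neomycin B wells as 100% inhibition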
* marks the source's active call; other numbers are inactive results; [ ] = another dose, or the depositor's remark.

SMILES	EphB4 antag	LYP inh 2	PTPN22 act	HIV Rev-RRE inh
COc1cc2c(cc1OC)CN(CC(=O)Nc1ccc3c(c1)OC(F)(F)O3)CC2	5	-1	1	4
CC1=NN2C(=N)/C(=C\c3ccc(SCc4ccccc4)o3)C(=O)N=C2S1	1	11	-8	21
O=c1oc2c3c4c(cc2c(C(F)(F)F)c1CCN1CCOCC1)CCCN4CCC3	9	3	0	113*[fluorescence artefact?]
COC(=O)C1Sc2[nH]c(=O)sc2C(c2ccc(Cl)cc2)C1C(=O)OC (centres undefined)	-10	0	-3	1
COc1ccc(/C=C2\SC(c3ccc(C)cc3)=NC2=O)cc1OC	-12	0	-2	113*[fluorescence artefact?]
CCOc1ccc2nc(C)cc(C(=O)O)c2c1	3	-4	4	11
COc1cc([N+](=O)[O-])ccc1N/C=C/C(=O)c1cccs1	2	7	-4	77*
CC12COC3(C(=O)Nc4cccnc4)CC1CCC32C (centres undefined)	2	9	-9	44*
COc1ccc(C(C)(C)C)cc1NC(=O)c1c(C)noc1C	3	2	-5	10
Cc1cccc(CN2C(=O)N/C(=C/c3cc(C)n(-c4cc(C)ccn4)c3C)C2=O)c1	3	12	-9	9
COc1ccc(CNC(=O)C(c2ccncc2)N(C(=O)Cc2cccs2)c2ccc(C)cc2)cc1 (centres undefined)	-2	13	-12	4
O=C1N=C(N2CCOCC2)S/C1=C/c1ccc(-c2ccccc2Cl)o1	-7	-2	7	-6
Nc1nnnn1/N=C/c1ccccc1OCc1ccccc1	-5	-8	6	7
O=C(CCN1CCc2ccccc2C1)Nc1cccc(F)c1	14	1	3	2
COC(=O)c1ccc2c(c1)C(C)(C)C(/C=C/c1ccccc1O)=[N+]2C	-52	-6	3	79*[fluorescence artefact?]
O=C(N/C=N/OCc1cccc(C(F)(F)F)c1)N1OC[C@@H]2COc3ccc4ccccc4c3[C@@H]21	0	11	-8	16
CCN(CC)c1ccc(N=Cc2ccc(N(CC)CC)cc2O)cc1	-3	-3	0	96*[fluorescence artefact?]
Clc1ccc(-c2cn3cccnc3n2)cc1	3	-8	12	4
COc1ccc(C2C(C(=O)NCCN3CCOCC3)c3ccccc3C(=O)N2C2CCCCC2)cc1 (centres undefined)	1	5	-6	7
CCN1CCc2c(C#N)c(N3CCCCC3)nc(NCc3ccccc3)c2C1	1	-7	10	20
Cc1cc(=O)n2nc(-c3ccc(C(F)(F)F)cc3)sc2n1	-1	1	0	6
O=C(CCC1N=C2c3ccccc3N=C(SCc3ccc(F)cc3)N2C1=O)NCc1ccco1 (centres undefined)	16*	15	-10	7
COC(=O)C1CSc2[nH]c(=O)sc2C1c1ccccc1 (centres undefined)	7	-6	6	79*
Cc1cc(C)n2nc(SCc3cc(=O)oc4cc(O)ccc34)nc2n1	1	29*	-28	-2
COc1cccc(OC)c1-c1nn2c(-c3cc(-c4ccccc4)n[nH]3)nnc2s1	62*	38*	-39	-269
SMILES	EphB4 antag	LYP inh 2	PTPN22 act	HIV Rev-RRE inh
CCc1nnc(NC(=O)C2CCCN2S(=O)(=O)c2ccc(F)cc2)s1 (centres undefined)	1	-1	-1	0
COc1ccc(/C=C2/C(=O)N=C(N)N2C)cc1OC	1	-3	5	11
O=c1ccc2cc3c([nH]c4ccc(Br)cc43)oc-2c1O	11	14	-15	37*
COc1cccc(/C=C2/CN(C)CC3=C2OC(N)=C(C#N)C3c2cccc(OC)c2)c1 (centres undefined)	7	-6	-1	55*
Clc1ccc(-c2cn3cccnc3n2)cc1Cl	-1	-11	9	39*
O=C(O)/C(=C\c1ccco1)NC(=O)c1cccc2ccccc12	17*	4	0	3
Cc1cc(=O)oc(C)c1C(=O)OCC(=O)c1ccc(Br)cc1	0	0	0	9
COc1ccc2nc(N3CCC(O)CC3)c(C#N)cc2c1	-2	-3	3	37*
CCOC(=O)C1=C(C)N=c2s/c(=C\c3cccn3C)c(=O)n2C1c1cccc(OC)c1OC (centres undefined)	5	8	-5	88*[fluorescence artefact?]
O=C(CSc1nc2cc(Cl)ccc2s1)c1cc2ccccc2o1	-4	6	-4	68*
CN(C)/C=C(\C=N\OCc1ccc(Cl)cc1Cl)C(=O)Nc1ccc(Cl)c(Cl)c1	5	11	-5	6
Nc1nnc(SCC(=O)Nc2ccc3c(c2)OCCO3)s1	-3	3	-6	7
CCN(CC)c1ccc(C=Nc2ccc(N(C)C)cc2)c(O)c1	2	14	-13	81*[fluorescence artefact?]
Cc1cc(-c2ccco2)n2c(nc3ccccc32)c1C#N	9	4	-3	47*
COc1ccc(C2C(C#N)=C(N)N(c3sc4c(c3C#N)CCCC4)C3=C2C(=O)CC(C)(C)C3)cc1 (centres undefined)	12	1	-2	8
Cc1ccc(C2=Nc3ccccc3NC(C)(c3ccc(C)o3)C2)o1 (centres undefined)	0	10	-7	11
CN1CCCc2cc(C=O)ccc21	-9	-30	29	4
Cc1cc(C2C(C#N)=C(N)Oc3n[nH]c(C)c32)c(C)s1 (centres undefined)	-1	-3	4	3
CSCC[C@H](NC(=O)OC(C)(C)C)c1nnc(SCC=C(C)C)o1	4	1	-1	1
CC1(C)CC(=O)C2=C(C1)Nc1ccccc1N=C2	-2	-8	6	45*
Cc1ccc(CSC2=Nc3ccccc3C3=NC(CC(=O)NCc4ccco4)C(=O)N23)cc1 (centres undefined)	5	24*	-20	7
CCCCN(C)CCNS(=O)(=O)c1ccc2c(c1)n(C)c(=O)c(=O)n2C	-2	-2	-2	10
CCN1CCc2c(sc(N)c2C#N)C1	6	6	-6	69*
CCCSc1nnc(NC(=O)c2sc3nc(-c4cccs4)ccc3c2N)s1	1	5	-7	105*[fluorescence artefact?]
COc1ccc(-n2c(=O)c3c4c(sc3n3cnnc23)CC(C)CC4)cc1 (centres undefined)	25*	0	-2	10
SMILES	EphB4 antag	LYP inh 2	PTPN22 act	HIV Rev-RRE inh
CCOC(=O)c1ccc(N2C(=O)C3C(C2=O)C(C(=O)c2ccc(Cl)cc2)N2CCCC32)cc1 (centres undefined)	-10	-9	9	66*
Oc1ccc2ccccc2c1C=Nc1ccc(N2CCOCC2)cc1	4	2	-1	72*[fluorescence artefact?]
Cc1ccc(CSc2nnc(-c3ccco3)o2)cc1	4	1	0	12
Oc1ccc2ccccc2c1C=NC12CN3CCN(CN(C3)C1)C2	-1	8	-10	7
CCOc1cc(C2C(C#N)=C(N)SC(N)=C2C#N)ccc1OCCN1CCOCC1	9	-7	3	75*
CCOC(=O)c1ccc(N2C(=O)C3CC=CCC3C2=O)cc1 (centres undefined)	-4	-2	5	-2
Nc1nnnn1/N=C/c1ccccc1C(F)(F)F	4	69*	-70	6
COc1ccc(NC(=O)CSc2ccc3c4c(cccc24)C(=O)c2ccccc2-3)cc1	8	26*	-22	125*[fluorescence artefact?]
COc1cc(/C=C2\SC(c3ccc(C)cc3)=NC2=O)cc(OC)c1OC	-8	-2	0	51*
